Shown are actives, neighbours in structure and some others; about 0.95% of the full set was active somewhere.
ARFGAP1 inh = inhibitors of rat ARFGAP1 GAP activity, primary screen, biochemical, fluorescence polarization, GDP tracer | ADP-ribosylation factor GTPase-activating protein 1 (Rattus norvegicus), Q62848 | Arfgap1-stimulated ARF1 GTP hydrolysis, GDP FP detection | inhibition, % at 16.5 µM | hit rate 0.26% among 360,000 | AID 651572, 2012;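 active = inhibition above a per-plate limit, mean inhibition of low control wells plus 3 SD, cut at about 25% in these data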
Target sequence (Q62848 1-136 limits assumed): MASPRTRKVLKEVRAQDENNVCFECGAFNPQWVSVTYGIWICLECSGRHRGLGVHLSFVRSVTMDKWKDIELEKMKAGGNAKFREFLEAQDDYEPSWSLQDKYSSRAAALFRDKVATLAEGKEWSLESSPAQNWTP
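System: truncated rat Arfgap1 GAP domain / Medium: HEPES-based buffer, pH 7.5 / Also added: N-terminally truncated human ARF1-GTP substrate / Incubation: enzyme reaction 120 min at 25 °C after 20 min preincubation / Measured by: FP of antibody-bound GDP Alexa 633 tracer, ex 620/em 688 nm / Replicates: singlicate, each compound tested once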
HNF4A DNA FP = change in binding of human HNF4A to DNA, primary screen, biochemical, fluorescence polarization, FITC-DNA; 1 h; AID 1224865, 2016; Hepatocyte nuclear factor 4-alpha (Homo sapiens), P41235; hit rate 0.3% among 360,000; activity change, % at 10 µM; in the data active = activity change above about 30%, passing the limit was not always enough
Target sequence (P41235 whole entry, looked up): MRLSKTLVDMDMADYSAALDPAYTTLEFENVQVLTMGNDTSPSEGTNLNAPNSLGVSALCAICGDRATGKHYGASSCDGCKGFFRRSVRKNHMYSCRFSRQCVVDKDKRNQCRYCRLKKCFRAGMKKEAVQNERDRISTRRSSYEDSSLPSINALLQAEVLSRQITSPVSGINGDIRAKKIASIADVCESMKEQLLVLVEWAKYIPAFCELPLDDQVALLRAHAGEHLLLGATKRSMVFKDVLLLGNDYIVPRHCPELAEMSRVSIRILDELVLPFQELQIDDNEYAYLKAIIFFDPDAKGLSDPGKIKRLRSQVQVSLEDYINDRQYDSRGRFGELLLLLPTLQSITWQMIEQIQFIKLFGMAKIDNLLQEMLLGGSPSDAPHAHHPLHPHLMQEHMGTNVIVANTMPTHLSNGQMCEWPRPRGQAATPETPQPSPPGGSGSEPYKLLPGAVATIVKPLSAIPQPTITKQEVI
CSN inh = inhibitors of CSN-mediated cullin deneddylation, primary screen, biochemical, fluorescence polarization, uHTS; COP9 signalosome complex subunit 5 (Homo sapiens), Q92905; Purified CSN, SCF-Nedd8-OG deneddylation; inhibition, % at 12.5 µM; hit rate 0.38% among 360,000; AID 651999, 2013;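 active = pattern-corrected inhibition above about 35%, with an unprinted fluorescence ratio check between 0.5 and 1.5, limit read from the data, passing the limit was not always enough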
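Detection – fluorescence polarization · System – HEK293T-derived human Csn5 enzyme · Controls – substrate-only high control, full reaction low control · Timing – 90 min, room temperature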
ASAP1 inh = inhibitors of human ASAP1 ArfGAP activity, primary screen, biochemical, fluorescence polarization. Arf-GAP with SH3 domain, ANK repeat and PH domain-containing protein 1 (Homo sapiens), …. ASAP1-stimulated ARF1 GTP hydrolysis, GDP FP detection. inhibition, % at 16.5 µM. hit rate 0.19% among 360,000; in the data active = inhibition above about 25%
Of the large screens only hits and unclear results are named; the others gave an inactive call.

NC(=O)N/N=C/c1ccc(N2CCOCC2)s1	HNF4A DNA FP 71
Cc1cc(N2CCNC[C@@H]2C)ccc1N1CCN(Cc2ccccc2)[C@@H](C)C1	none (no result: HNF4A DNA FP, CSN inh)
O=C(Nc1cccc(S(=O)(=O)N2CCOCC2)c1)c1cnn2c(C(F)F)cc(-c3ccccc3)nc12	none
CCCCN(C(=O)C1CCCC1)C1CCS(=O)(=O)C1 (stereo not drawn)	none
N#Cc1c(NC(=O)c2ccco2)sc2c1CCC2	CSN inh 39
CC(C)(C)c1ccc(C#C[C@@H]2C=C[C@@H](O)[C@@H](CO)O2)cc1	none (no result: HNF4A DNA FP, CSN inh)
Cc1cc(C)n2nc(SCC(=O)c3cc(C)n(CC4CCCO4)c3C)nc2n1 (stereo not drawn)	none
Cc1nnc(N2CCC(C(=O)N3CCCCC3)CC2)c2nn(-c3ccc(Cl)cc3)c(C)c12	none (no result: ARFGAP1 inh, ASAP1 inh)
COc1ccccc1C(=O)NC(=S)/C=C1/N(C)c2ccccc2C1(C)C	none
CC(=O)N1C[C@H]2CON(C)[C@H]2C[C@H]1c1ccccc1-c1ccccc1	none (no result: HNF4A DNA FP, CSN inh)
COc1ccc2c(c1)CCC(=O)[C@H](O)C[C@H](c1ccccc1)OC2=O	none
CCN(CC)c1nc(C)c(C(=S)Nc2cc([N+](=O)[O-])ccc2Cl)s1	HNF4A DNA FP 47
COc1ccc2[nH]c(=O)c(CN(C3CCCCC3)C(c3nnnn3Cc3ccco3)C(C)C)cc2c1 (stereo not drawn)	HNF4A DNA FP 54.3 (no result: ARFGAP1 inh, ASAP1 inh)
C=CCNC(=O)c1cc(-c2ccccc2)sc1N	none
O=C(/C=C/c1ccc(NC(=O)c2ccccc2-c2ccccc2C(=O)O)cc1)c1ccccc1	CSN inh 51
O=C(Nc1cccc(-c2nc3cccnc3s2)c1)c1cccnc1Cl	none
COc1ccc2c(c1)CCC1C2=NN(/C(C)=C\C(C)=O)C1c1ccc(F)cc1 (stereo not drawn)	HNF4A DNA FP 52.7
CCOC(=O)C1C(c2cc(OC)c(OC)c(OC)c2)NC(=S)NC1(O)C(F)(F)F (stereo not drawn)	CSN inh 37
COc1ccc(-c2ccc3c(n2)CCCN3S(=O)(=O)c2ccc(C(F)(F)F)cc2)cc1	none (no result: HNF4A DNA FP, CSN inh)
Cc1ccc(C(=O)Nc2cccc(-c3cn4ccccc4n3)c2)cc1	CSN inh 35.2
CCC(C)(C)C(=O)Nc1cc([N+](=O)[O-])ccc1Cl	none
CC1CCN(C(=O)CCNC(=O)Cn2cnc3sc4c(c3c2=O)CCCC4)CC1	CSN inh 125
F[B-](F)(F)COCc1ccccc1C#Cc1ccccc1	none (no result: HNF4A DNA FP, CSN inh)
CCOc1cc([N+](=O)[O-])cc2c1C(=O)Nc1ccccc1O2	CSN inh 43
O=S(=O)(c1cc(O)ccc1O)c1cccc2c(S(=O)(=O)c3cc(O)ccc3O)cccc12	ARFGAP1 inh 24.7
O=C(NCc1ccc(Cl)nc1)c1csc([C@@H]2C[C@H](O)[C@@H](CO)O2)n1	none
CCc1ccccc1NC(=O)/C(C#N)=C/c1ccc(Sc2ccccc2)o1	none
C=CCn1c(NC(=O)c2ccccc2Cl)c(C#N)c2nc3ccccc3nc21	HNF4A DNA FP 64.1, CSN inh 56.8
Cc1cc(/C=C2/SC(=S)N(c3cccc(C(F)(F)F)c3)C2=O)c(C)n1-c1cccnc1	HNF4A DNA FP 63.6, CSN inh 52.9 (no result: ARFGAP1 inh, ASAP1 inh)
CC1O[C@@H](OC2C(O)C(O)C(CO)O[C@H]2OC2C[C@]3(C)C(CC(O)C4[C@@H]([C@]5(C)CC[C@@H](C(C)(C)O)O5)CC[C@]43C)[C@@]3(C)CCC(O)C(C)(C)C23)C(O)C(O)C1O (stereo partly drawn)	none
CN(C)c1ccc(C(=N)Cc2ccc3ccccc3n2)cc1	CSN inh 44.2
Cc1c(CC(=O)O)c(=O)oc2c(C)c(OCc3ccc(F)cc3Cl)ccc12	CSN inh 53
Nc1sc(-c2ccccc2)cc1C(=O)NCCc1ccc(Cl)cc1	HNF4A DNA FP 56.5
Nc1ccc2c(c1)C(=O)c1ccccc1-2	none
O=C(N/N=C/c1ccc(OC(=O)c2cccc(F)c2)cc1)c1cccnc1	CSN inh 41
COc1ccc2[nH]c(=O)c(CN(Cc3nnnn3Cc3ccco3)C3CCCCC3)cc2c1	none
N#Cc1c(-c2cccc(Br)c2)cc(-c2ccco2)[nH]c1=O	CSN inh 36
O=C(C(=O)N1CCC(CNS(=O)(=O)c2ccc(C(F)(F)F)cc2)CC1)c1cccs1	none (no result: HNF4A DNA FP, CSN inh)
CCn1c2ccccc2c2cc(/C=N/NC(=O)c3cccc(C)c3)ccc21	CSN inh 45.3
COc1ccc2c(c1)C(=O)O[C@@H](c1ccccc1)C[C@@H](O)C(=O)CC2	CSN inh 86.5
N#C/C(=C\N1CCN(Cc2ccc3c(c2)OCO3)CC1)c1nc2ccccc2s1	HNF4A DNA FP 30.3
[O-]/C(=C(\C(=S)Nc1ccccc1F)[n+]1ccccc1)c1ccc(OC(F)F)cc1	HNF4A DNA FP 75
O=[N+]([O-])c1ccc(/C=N/Nc2ccc3ccccc3c2)o1	ASAP1 inh 25
C=CCN=C1NC(c2cccc(F)c2)C(C(=O)OC)=C(C)N1Cc1ccccc1C(F)(F)F (stereo not drawn)	none (no result: HNF4A DNA FP, CSN inh)
C#CCOCCOCCOCCNc1nc(N2CCN(C(=O)CCCCCCCCCCNC(=O)[C@H]([C@@H](C)CC)n3cc(CCCCN=C(N)N)nn3)CC2)nc(N2CCN(C(=O)CCCCCCCCCCNC(=O)[C@@H]([C@H](C)O)n3cc(C)nn3)CC2)n1	CSN inh 97 (no result: ARFGAP1 inh, ASAP1 inh)
Cn1cc(C(=O)c2ccc(Cl)cc2Cl)cc1C(=O)O	none
O=C(NN1C(=O)/C(=C/c2ccc(O)cc2)SC1=S)c1cccc(O)c1	HNF4A DNA FP 106.9
C#CCN1C(=O)C(O)(CC(=O)c2cccc(OC)c2)c2ccccc21 (stereo not drawn)	none
CN1CCCCC(NC(=O)CSc2ccccc2)C1=O (stereo not drawn)	none (no result: HNF4A DNA FP, CSN inh)
O=C(Nc1ccccc1C(F)(F)F)NC1(C(=O)N2CCOCC2)CCCCC1	CSN inh 43
CCOC(=O)C1=CNS(=O)(=O)NC1c1ccc(C(=O)OC)cc1 (stereo not drawn)	none
COC(=O)C1=C(C)N(C)C(=NCc2ccc3c(c2)OCO3)NC1c1ccccc1 (stereo not drawn)	none (no result: HNF4A DNA FP, CSN inh)

Bioassay records as filed in PubChem BioAssay.
